Experimental data taken from ChEMBL document CHEMBL1153726, “Synthesis and anticancer activity of sclerophytin-inspired hydroisobenzofurans” (Bioorg Med Chem Lett, 2009).

Key:
Type in all cases: functional
TK-10 = test: Growth inhibition of human TK10 cells at 1 nM after 96 hrs by MTT assay; parameters: scale not given: the % may be the effect or the level left
HT-29 = test: Growth inhibition of human HT-29 cells at 100 nM after 96 hrs by MTT assay; parameters: scale not given: the % may be the effect or the level left
SK-MEL-5 [1] = test: Growth inhibition of human SK-MEL-5 cells at 10 uM after 96 hrs by MTT assay; parameters: scale not given: the % may be the effect or the level left
IGROV-1 [2] = test: Growth inhibition of human IGROV1 cells at 100 nM after 96 hrs by MTT assay; parameters: scale not given: the % may be the effect or the level left
UACC-62 = test: Growth inhibition of human UACC62 cells at 100 nM after 96 hrs by MTT assay; parameters: scale not given: the % may be the effect or the level left
OVCAR-8 = test: Growth inhibition of human OVCAR8 cells at 1 uM after 96 hrs by MTT assay; parameters: scale not given: the % may be the effect or the level left
NCI-H23 [3] = test: Growth inhibition of human NCI-H23 cells at 1 nM after 96 hrs by MTT assay; parameters: scale not given: the % may be the effect or the level left
SR [4] = test: Growth inhibition of human SR cells at 10 nM after 96 hrs by MTT assay; parameters: scale not given: the % may be the effect or the level left
[5] = Growth inhibition of human Hs 578T cells at 10 uM after 96 hrs by MTT assay; parameters: scale not given: the % may be the effect or the level left
SR [6] = test: Growth inhibition of human SR cells at 10 uM after 96 hrs by MTT assay; parameters: scale not given: the % may be the effect or the level left
NCI-H226 = test: Growth inhibition of human NCI-H226 cells at 10 uM after 96 hrs by MTT assay; parameters: scale not given: the % may be the effect or the level left
MDA-MB-231 = test: Growth inhibition of human MDA-MB-231 cells at 1 uM after 96 hrs by MTT assay; parameters: scale not given: the % may be the effect or the level left
[7] = Growth inhibition of human RPMI8266 cells at 1 uM after 96 hrs by MTT assay; parameters: scale not given: the % may be the effect or the level left
NCI-H23 [8] = test: Growth inhibition of human NCI-H23 cells at 10 uM after 96 hrs by MTT assay; parameters: scale not given: the % may be the effect or the level left
NCI-H322M [9] = test: Growth inhibition of human NCI-H322M cells after 96 hrs by MTT assay
Procedure, shortened: (§1)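 Run in the NCI 60 human tumour cell line panel as a five-dose assay. GI50 and LC50 were reported for each cell line.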

SR [10] = test: Growth inhibition of human SR cells at 100 nM after 96 hrs by MTT assay; parameters: scale not given: the % may be the effect or the level left
M14 [11] = test: Growth inhibition of human M14 cells at 10 nM after 96 hrs by MTT assay; parameters: scale not given: the % may be the effect or the level left
HL-60(TB) = test: Growth inhibition of human HL-60(TB) cells after 96 hrs by MTT assay; settings: HL-60, 96 h
IGROV-1 [12] = test: Growth inhibition of human IGROV1 cells after 96 hrs by MTT assay; settings: IGROV-1, 96 h; procedure, shortened: as §1
SW-620 = test: Growth inhibition of human SW620 cells at 1 nM after 96 hrs by MTT assay; parameters: scale not given: the % may be the effect or the level left
NCI/ADR-RES = test: Growth inhibition of human NCI/ADR-RES cells at 10 nM after 96 hrs by MTT assay; parameters: scale not given: the % may be the effect or the level left
HCT-116 = test: Growth inhibition of human HCT116 cells at 10 nM after 96 hrs by MTT assay; parameters: scale not given: the % may be the effect or the level left
COLO 205 [13] = test: Growth inhibition of human COLO205 cells at 100 nM after 96 hrs by MTT assay; parameters: scale not given: the % may be the effect or the level left
K562 = test: Growth inhibition of human K562 cells at 1 nM after 96 hrs by MTT assay; parameters: scale not given: the % may be the effect or the level left
SK-MEL-28 [14] = test: Growth inhibition of human SK-MEL-28 cells at 10 nM after 96 hrs by MTT assay; parameters: scale not given: the % may be the effect or the level left
SK-OV-3 = test: Growth inhibition of human SKOV3 cells at 10 nM after 96 hrs by MTT assay; parameters: scale not given: the % may be the effect or the level left
M14 [15] = test: Growth inhibition of human M14 cells at 100 nM after 96 hrs by MTT assay; parameters: scale not given: the % may be the effect or the level left
SK-MEL-5 [16] = test: Growth inhibition of human SK-MEL-5 cells at 1 nM after 96 hrs by MTT assay; parameters: scale not given: the % may be the effect or the level left
MDA-MB-435 = test: Growth inhibition of human MDA-MB-435 cells at 1 nM after 96 hrs by MTT assay; parameters: scale not given: the % may be the effect or the level left
CAKI-1 = test: Growth inhibition of human Caki1 cells at 1 nM after 96 hrs by MTT assay; parameters: scale not given: the % may be the effect or the level left
NCI-H23 [17] = test: Growth inhibition of human NCI-H23 cells after 96 hrs by MTT assay; settings: NCI-H23, 96 h; procedure, shortened: as §1
M14 [18] = test: Growth inhibition of human M14 cells after 96 hrs by MTT assay; settings: M14, 96 h; procedure, shortened: as §1
SK-MEL-28 [19] = test: Growth inhibition of human SK-MEL-28 cells at 1 nM after 96 hrs by MTT assay; parameters: scale not given: the % may be the effect or the level left
[20] = Growth inhibition of human Hs 578T cells at 10 nM after 96 hrs by MTT assay; parameters: scale not given: the % may be the effect or the level left
NCI-H23 [21] = test: Growth inhibition of human NCI-H23 cells at 1 uM after 96 hrs by MTT assay; parameters: scale not given: the % may be the effect or the level left
COLO 205 [22] = test: Growth inhibition of human COLO205 cells at 10 uM after 96 hrs by MTT assay; parameters: scale not given: the % may be the effect or the level left
HCC 2998 = test: Growth inhibition of human HCC2998 cells at 1 nM after 96 hrs by MTT assay; parameters: scale not given: the % may be the effect or the level left
SNB-75 = test: Growth inhibition of human SNB75 cells at 10 uM after 96 hrs by MTT assay; parameters: scale not given: the % may be the effect or the level left
CCRF-CEM = test: Growth inhibition of human CCRF-CEM cells at 10 uM after 96 hrs by MTT assay; parameters: scale not given: the % may be the effect or the level left
NCI-H322M [23] = test: Growth inhibition of human NCI-H322M cells at 10 uM after 96 hrs by MTT assay; parameters: scale not given: the % may be the effect or the level left
UO-31 = test: Growth inhibition of human UO31 cells at 10 uM after 96 hrs by MTT assay; parameters: scale not given: the % may be the effect or the level left
NCI-H460 = test: Growth inhibition of human NCI-H460 cells at 1 uM after 96 hrs by MTT assay; parameters: scale not given: the % may be the effect or the level left
BT-549 = test: Growth inhibition of human BT549 cells at 10 uM after 96 hrs by MTT assay; parameters: scale not given: the % may be the effect or the level left
Malme-3M = test: Growth inhibition of human MALME-3M cells at 10 nM after 96 hrs by MTT assay; parameters: scale not given: the % may be the effect or the level left
SF-295 = test: Growth inhibition of human SF295 cells at 1 uM after 96 hrs by MTT assay; parameters: scale not given: the % may be the effect or the level left
[24] = read-out: LC50 (the source's name)
[25] = read-out: Log10GI50 (converted)
[26] = read-out: Log10LC50 (converted)

C=C(C)[C@H]1CC=C(C)C2=CO[C@@H](c3ccccc3F)[C@@H]21
Activity (TK-10): 84% | Activity (HT-29): 82% | Activity (SK-MEL-5 [1]): 84.67% | Activity (IGROV-1 [2]): 83% | Activity (UACC-62): 73% | Activity (OVCAR-8): 59% | Activity (NCI-H23 [3]): 98% | Activity (SR [4]): 81% | Activity [5]: 95.86% | Activity (SR [6]): 62.58% | Activity (NCI-H226): 98.1% | Activity (MDA-MB-231): 43% | Activity [7]: -52% | Activity (NCI-H23 [8]): 95.4% | GI50 (NCI-H322M [9]; read-out: GI50): 9.5 µM | CC50 (NCI-H322M [9]; [24]): 54.6 µM | GI50 (NCI-H322M [9]; [25]): 9.55 µM | CC50 (NCI-H322M [9]; [26]): 55 µM | TGI (NCI-H322M [9]; read-out: Log10TGI (converted)): 23.4 µM | TGI (NCI-H322M [9]; read-out: TGI): 23.2 µM | Activity (SR [10]): 47% | Activity (M14 [11]): 89% | GI50 (HL-60(TB); read-out: GI50): 2.08 µM | CC50 (HL-60(TB); [24]): 35.5 µM | GI50 (HL-60(TB); [25]): 2.09 µM | CC50 (HL-60(TB); [26]): 35.5 µM | TGI (HL-60(TB); read-out: Log10TGI (converted)): 5.01 µM | TGI (HL-60(TB); read-out: TGI): 4.97 µM | GI50 (IGROV-1 [12]; read-out: GI50): 11.3 µM | CC50 (IGROV-1 [12]; [24]): > 100 µM | GI50 (IGROV-1 [12]; [25]): 11.2 µM | CC50 (IGROV-1 [12]; [26]): > 100 µM | TGI (IGROV-1 [12]; read-out: Log10TGI (converted)): 34.7 µM | TGI (IGROV-1 [12]; read-out: TGI): 34.6 µM | Activity (SW-620): 96% | Activity (NCI/ADR-RES): 97% | Activity (HCT-116): 88% | Activity (COLO 205 [13]): 92% | Activity (K562): 101% | Activity (SK-MEL-28 [14]): 93% | Activity (SK-OV-3): 100% | Activity (M14 [15]): 80% | Activity (SK-MEL-5 [16]): 91% | Activity (MDA-MB-435): 92% | Activity (CAKI-1): 96% | GI50 (NCI-H23 [17]; read-out: GI50): 4.88 µM | CC50 (NCI-H23 [17]; [24]): 51.4 µM | GI50 (NCI-H23 [17]; [25]): 4.9 µM | CC50 (NCI-H23 [17]; [26]): 51.3 µM | TGI (NCI-H23 [17]; read-out: Log10TGI (converted)): 19.5 µM | TGI (NCI-H23 [17]; read-out: TGI): 19.4 µM | GI50 (M14 [18]; read-out: GI50): 6.51 µM | CC50 (M14 [18]; [24]): 45.6 µM | GI50 (M14 [18]; [25]): 6.46 µM | CC50 (M14 [18]; [26]): 45.7 µM | TGI (M14 [18]; read-out: Log10TGI (converted)): 20 µM | TGI (M14 [18]; read-out: TGI): 20.2 µM | Activity (SK-MEL-28 [19]): 98% | Activity [20]: 83% | Activity (NCI-H23 [21]): 34% | Activity (COLO 205 [22]): 101.29% | Activity (HCC 2998): 86% | Activity (SNB-75): 80.72% | Activity (CCRF-CEM): 68.96% | Activity (NCI-H322M [23]): 120.7% | Activity (UO-31): 78.96% | Activity (NCI-H460): 31% | Activity (BT-549): 112.93% | Activity (Malme-3M): 88% | Activity (SF-295): 30%
